Results reported in ChEMBL document CHEMBL3259717, “Synthetic calanolides with bactericidal activity against replicating and nonreplicating Mycobacterium tuberculosis” (J Med Chem, 2014).
Converted amounts (≈) assume the structure as drawn. The source made the active and inactive calls. No cut-off for these calls is given here.

How the values were obtained:
[1] = Cytotoxicity against human HepG2 cells assessed as decrease in ATP signal after 2 days by CellTiter-Glo assay; type: cell-based; conditions: read-out: LD50
Method in brief: (§1)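 HepG2 in DMEM with 10% FBS, pyruvate, glutamine, HEPES and nonessential amino acids, seeded 3000 cells/well in 384-well plates. Compound for 2 days at 1% final DMSO. ATP read by CellTiter-Glo luminescence. LD50 = 50% drop in ATP signal vs DMSO. SI = LD50/MIC90 against replicating Mtb.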

[2] = system: Mycobacterium tuberculosis; experiment: Antibacterial activity against replicating form of wild type Mycobacterium tuberculosis H37Rv assessed as growth inhibition after 7 days by high-throughput screening assay; type: functional; conditions: 168 h
Method in brief: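 Wild-type H37Rv in 7H9 with glycerol, tyloxapol, ADN, in 96-well plates. Set up as the 384-well screen: OD580 0.01 start, compound in DMSO, 7 days at 37 °C, 20% O2, 5% CO2. OD580 read; MIC90 = 90% growth inhibition vs DMSO control.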

[3] = system: Mycobacterium tuberculosis; experiment: Antibacterial activity against non-replicating form of wild type Mycobacterium tuberculosis H37Rv assessed as growth inhibition after 3 days by high-throughput screening assay; type: functional; conditions: 72 h
[4] = Selectivity index, ratio of LD50 for human HepG2 cells to MIC90 for replicating form of Mycobacterium tuberculosis H37Rv; type: toxicity, cell-based; conditions: read-out: Selectivity Index; method in brief: as §1
[5] = system: Mycobacterium tuberculosis; experiment: Bactericidal activity against replicating form of wild type Mycobacterium tuberculosis H37Rv assessed as reduction of log10CFU at 0.6 ug/mL after 7 to 8 days; type: functional
Method in brief: (§2)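 Wild-type Mtb single-cell suspension at OD 0.01 (R) or 0.1 (NR, in NR medium, 1% O2) in 96-well plates with compound for 7 days. Serial dilution in 7H9-ADN, plated on 7H11 agar with glycerol and OADC for CFU.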

[6] = system: Mycobacterium tuberculosis; experiment: Bactericidal activity against non-replicating form of wild type Mycobacterium tuberculosis H37Rv assessed as reduction of log10CFU at 0.6 ug/mL after 7 to 8 days; type: functional; method in brief: as §2
[7] = system: Mycobacterium tuberculosis; experiment: Bactericidal activity against wild type Mycobacterium tuberculosis H37Rv infected in IFN-gamma-stimulated primary human monocyte-derived macrophages assessed as reduction of log10CFU at 1 ug/mL incubated for 7 days followed by compound washout measured after 3 weeks; type: functional
Method in brief: (§3)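 Monocytes from healthy donors isolated by CD14 selection. Differentiated 2 weeks in 40% human plasma with 0.5 ng/mL GM-CSF and TNF-alpha, 10% O2. Then 5 ng/mL IFN-gamma overnight, infected with wild-type Mtb at MOI 0.1. Compound added at 24 h, 1% DMSO final, 7 days. Viability inspected visually; lysed in 0.55% Triton-X and plated on 7H11/OADC for CFU.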

[8] = system: Mycobacterium tuberculosis; experiment: Antibacterial activity against replicating form of Mycobacterium tuberculosis MC2 6220 assessed as growth inhibition after 7 days by high-throughput screening assay; type: functional; conditions: MC2 6220, 168 h
Method in brief: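 Attenuated Mtb mc26220 ΔpanCDΔlysA in 7H9 with glycerol, tyloxapol, OADC, casein amino acids, 240 μg/mL L-lysine, 24 μg/mL pantothenate. Mid-log cells diluted to OD580 0.01 in 384-well plates, compound in DMSO, 7 days at 37 °C, 20% O2, 5% CO2. OD580 read; MIC90 = 90% growth inhibition vs DMSO.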

[9] = system: Mycobacterium tuberculosis; experiment: Antibacterial activity against non-replicating form of Mycobacterium tuberculosis MC2 6220 assessed as growth inhibition after 3 days by high-throughput screening assay; type: functional; conditions: MC2 6220, 72 h
Method in brief: (§4)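 Log-phase mc26220 washed in PBS/tyloxapol, resuspended in Sauton's-based NR medium (butyrate, 0.5 mM NaNO2, pH 5.0) at OD580 0.1. Compound exposure 3 days at 37 °C, 1% O2, 5% CO2. Then R medium added (5-fold dilution), 7 days outgrowth at 20% O2. OD580 read; MIC90 = 90% inhibition vs DMSO.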

[10] = system: Mycobacterium tuberculosis; experiment: Antibacterial activity against non-replicating form of Mycobacterium tuberculosis MC2 6220 assessed as growth inhibition after 7 days by high-throughput screening assay; type: functional; conditions: MC2 6220, 168 h; method in brief: as §4
[11] = system: Mycobacterium tuberculosis; experiment: Bactericidal activity against wild type Mycobacterium tuberculosis H37Rv infected in IFN-gamma-stimulated primary human monocyte-derived macrophages assessed as reduction of log10CFU at 30 times MIC incubated for 7 days followed by compound washout measured after 3 weeks; type: functional; method in brief: as §3
[12] = system: Escherichia coli; experiment: Bactericidal activity against Escherichia coli at <= 25 ug/mL after 6 to 18 hrs; type: functional, organism-based
Method in brief: (§5)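 Log-phase cultures in their own media (M. smegmatis 7H9/glycerol/tyloxapol; E. coli, P. aeruginosa LB; S. aureus Mueller-Hinton; C. albicans YM) diluted to OD 0.01 in 96-well plates. Compound or DMSO added. Incubated 8−48 h with shaking at 37 °C (Candida at 30 °C). OD600 read.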

[13] = system: Staphylococcus aureus; experiment: Bactericidal activity against Staphylococcus aureus ATCC 29213 at <= 25 ug/mL after 6 to 18 hrs; type: functional, organism-based; method in brief: as §5
[14] = system: Pseudomonas aeruginosa; experiment: Bactericidal activity against Pseudomonas aeruginosa PAO1 at <= 25 ug/mL after 6 to 18 hrs; type: functional, organism-based; method in brief: as §5
[15] = system: Candida albicans; experiment: Fungicidal activity against Candida albicans at <= 25 ug/mL after 6 to 18 hrs; type: functional, organism-based; method in brief: as §5
[16] = system: Mycolicibacterium smegmatis; experiment: Antibacterial activity against Mycobacterium smegmatis assessed as growth inhibition at 10 ug/mL after 24 to 48 hrs relative to control; type: functional; conditions: read-out: GI; method in brief: as §5
[17] = system: Mycobacterium tuberculosis; experiment: Bactericidal activity against wild type Mycobacterium tuberculosis H37Rv infected in IFN-gamma-stimulated primary human monocyte-derived macrophages assessed as reduction of log10CFU incubated for 7 days followed by compound washout measured after 3 weeks; type: functional; method in brief: as §3
[18] = Selectivity index, ratio of LD50 for human HepG2 cells to MIC90 for replicating form of Mycobacterium tuberculosis mc'2 6220; type: toxicity, cell-based; conditions: read-out: Selectivity Index; method in brief: as §1
[19] = Genotoxicity in mouse lymphoma cells; type: toxicity, cell-based
[20] = system: Mycobacterium tuberculosis; experiment: Antimycobacterial activity against replicating form of Mycobacterium tuberculosis infected in African green monkey Vero cells assessed as growth inhibition; type: functional
[21] = Cytotoxicity against African green monkey Vero cells; type: cell-based; conditions: chlorocebus sabaeus, read-out: LD50 (the source's name)
[22] = Selectivity index, ratio of LD50 for African green monkey Vero cells to MIC for replicating form of Mycobacterium tuberculosis infected in African green monkey Vero cells; type: toxicity, cell-based; conditions: read-out: Selectivity Index

Row | Structure (SMILES) | CC50 at 48 h [1] [µg/mL] | MIC90 [2] [µg/mL] | MIC90 [3] [µg/mL] | selectivity ratio [4] | MIC90 [8] [µg/mL] | MIC90 [9] [µg/mL] | selectivity ratio [18] | other results
1 | CCc1c(F)c(=O)oc2c1c1c(c3oc([N+](=O)[O-])cc32)C=CC(C)(C)O1 | > 25 | 0.6 (≈ 1.67 µM) | 1 (≈ 2.78 µM) | > 40 | – | – | – | –
2 | CCCc1cc(=O)oc2c1c1c(c3oc([N+](=O)[O-])cc32)C=CC(C)(C)O1 | 3 (≈ 8.44 µM) | 0.3 (≈ 0.844 µM) | 0.6 (≈ 1.69 µM) | 8 | – | – | – | log10cfu [5]: 3.1; log10cfu [6]: 2.6; log10cfu [7]: 1.8
3 | Cc1cc(=O)oc2c1c1c(c3oc([N+](=O)[O-])cc32)C=CC(C)(C)O1 | 1 (≈ 3.06 µM) | 0.08 (≈ 0.244 µM) | 0.2 (≈ 0.611 µM) | 16 | – | – | – | –
4 | CCCc1cc(=O)oc2cc(OCC=C(C)C)c3c(c12)OC(C)(C)C=C3 | > 18 | – | – | – | > 18 | > 18 | – | MIC90 [10]: 2 µg/mL (≈ 5.64 µM)
5 | CCCc1cc(=O)oc2cc(N(C)C)c3c(c12)OC(C)(C)C=C3 | > 16 | – | – | – | > 16 | > 16 | – | MIC90 [10]: 2 µg/mL (≈ 6.38 µM)
6 | CO[C@H]1/C=C/O[C@@]2(C)Oc3c(C)c(O)c4c(O)c(c(/C=N/N5CCN(C)CC5)c(O)c4c3C2=O)NC(=O)/C(C)=C\C=C\[C@H](C)[C@H](O)[C@@H](C)[C@@H](O)[C@@H](C)[C@H](OC(C)=O)[C@@H]1C [RIFAMPIN] | – | – | – | – | – | – | – | log10cfu [11]: 1
7 | CCCc1cc(=O)oc2c3c(cc(OCCN4CCOCC4)c12)O[C@H]([N+](=O)[O-])[C@H]3O | 2 (≈ 4.76 µM) | 0.08 (≈ 0.19 µM) | 0.08 (≈ 0.19 µM) | 20 | – | – | – | –
8 | CCCc1cc(=O)oc2c1c1c(c3oc([N+](=O)[O-])cc32)CCC(C)(C)O1 | > 50 | 0.6 (≈ 1.68 µM) | 1 (≈ 2.8 µM) | > 80 | – | – | – | log10cfu [5]: 2.6; log10cfu [6]: 2.1; Activity [12]: inactive; Activity [13]: inactive; Activity [14]: inactive; Activity [15]: inactive; inhibition of growth at 10 µg/mL [16]: 20%; log10cfu [17]: 2
9 | CC1(C)CCc2c3c(c4oc(=O)c5c(c4c2O1)CCCC5)[C@H](O)[C@@H]([N+](=O)[O-])O3 | 25 (≈ 64.5 µM) | – | – | – | 0.4 (≈ 1.03 µM) | 0.8 (≈ 2.07 µM) | 64 | –
10 | O=[N+]([O-])C1Cc2ccccc2O1 (centres undefined) | 3 (≈ 18.2 µM) | – | – | – | 0.4 (≈ 2.42 µM) | 0.4 (≈ 2.42 µM) | 6 | –
11 | Cc1c(F)c(=O)oc2c3c(c4c(c12)OC(C)(C)CC4)O[C@H]([N+](=O)[O-])[C@H]3O (relative stereo) | 13 (≈ 35.6 µM) | – | – | – | < 0.1 | < 0.1 | > 128 | –
12 | CCCc1cc(=O)oc2c3c(cc(OCCN4CCOCC4)c12)OC(C)([N+](=O)[O-])C3O (racemic) | > 100 | – | – | – | 100 (≈ 230 µM) | 100 (≈ 230 µM) | > 1 | –
13 | CN1CCN(Cc2cc(=O)oc3c2c2c(c4oc([N+](=O)[O-])cc43)C=CC(C)(C)O2)CC1 | 3 (≈ 7.05 µM) | 0.08 (≈ 0.188 µM) | 0.3 (≈ 0.705 µM) | 31 | – | – | – | –
14 | O=[N+]([O-])c1cc2ccccc2o1 | 3 (≈ 18.4 µM) | – | – | – | 0.2 (≈ 1.23 µM) | > 100 | 16 | –
15 | CC1(C)CCc2c3c(c4oc(=O)c5c(c4c2O1)CCC5)[C@H](O)[C@@H]([N+](=O)[O-])O3 | 25 (≈ 67 µM) | – | – | – | 0.2 (≈ 0.536 µM) | 0.4 (≈ 1.07 µM) | 128 | –
16 | CCCc1cc(=O)oc2cc(N3CCNCC3)c3c(c12)OC(C)(C)C=C3.O=C(O)C(F)(F)F | 12 | – | – | – | 23 | > 23 | 0.5 | –
17 | CCCc1cc(=O)oc2c3c(cc(OCCN4CCOCC4)c12)O[C@@H]([N+](=O)[O-])[C@@H]3O | 0.8 (≈ 1.9 µM) | 0.08 (≈ 0.19 µM) | 0.08 (≈ 0.19 µM) | 10 | – | – | – | –
18 | CCCc1cc(=O)oc2c1c(OCc1ccc(F)cc1)cc1oc([N+](=O)[O-])cc12 | > 100 | 0.6 (≈ 1.51 µM) | 3 (≈ 7.55 µM) | > 160 | – | – | – | log10cfu [17]: 1; Activity [19]: Non-toxic
19 | CCCc1cc(=O)oc2c1c(OCCN1CCOCC1)cc1oc([N+](=O)[O-])cc12 | 10 (≈ 24.9 µM) | 0.08 (≈ 0.199 µM) | 0.2 (≈ 0.497 µM) | 125 | – | – | – | log10cfu [17]: 1; Activity [19]: Non-toxic
20 | CCCc1cc(=O)oc2cc(OCCN3CCCCC3)c3c(c12)OC(C)(C)C=C3 | > 20 | – | – | – | > 20 | > 20 | – | MIC90 [10]: 7 µg/mL (≈ 17.6 µM)
21 | CCCc1cc(=O)oc2c3c(c4c(c12)OC(C)(C)C=C4)O[C@H](C)[C@@H](C)[C@@H]3O [CALANOLIDE A] | – | – | – | – | – | – | – | MIC [20]: 3.1 µg/mL (≈ 8.37 µM); CC50 [21]: 7.6 µg/mL (≈ 20.5 µM); selectivity ratio [22]: 2.4
22 | CCCc1cc(=O)oc2c3c(cc(OCCN4CCOCC4)c12)O[C@H]([N+](=O)[O-])[C@H]3C(C)C (racemic) | > 22 | – | – | – | 22 (≈ 49.3 µM) | > 22 | > 1 | –
